Only some compounds are listed: those with a hit (about 3.3% of all), similar ones and a draw of the others.
Xi reactivation – reactivates the inactive X chromosome in mouse fibroblasts. AID 743238. XiGFP mouse fibroblasts, % GFP-positive cells imaging, 3 d; cells co-treated with 5-aza-dC sensitizer; scaled so ellipticine positive control = 100%. activation, % at 7.58 µM. 360,000 compounds, 0.055% hits;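 active = mean normalized replicate activation at least 10% and every replicate at or above 10%; inconclusive = only one of the two criteria met; inactive = mean below 10% and not all replicates reach 10%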;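 also: 0% = median of on-plate neutral control wells and 100% = ellipticine 6 µM median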
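material = 68-5-11 XiGFP fibroblast line | medium = DMEM plus 5-aza-dC sensitizer | schedule = 3 days compound exposure | benchmarks = positive control ellipticine, 6 µM final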
DENV2 CPE – DENV2-induced cell death inhibition | AID 651640 | DENV2-infected cells, cytopathic effect rescue, plate reader | CPE inhibition, % at 9.99 µM | 350,000 compounds, 1.7% hits; in the data active = CPE inhibition above about 20%, passing the limit was not always enough; inconclusive = no clear call, values can overlap the other calls; tested in BHK-21 cells;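 also: 0% = median of neutral control wells and 100% = median of positive control wells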
E-selectin induc – E-selectin induction on HUVECs; P16581; HUVEC E-selectin immunofluorescence imaging; normalized: neutral wells 0, TNF-alpha wells 100; activation, % at 7.58 µM; 260,000 compounds, 0.37% hits;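 active = mean E-selectin-positive cell signal at least 10% of the positive control, reached in at least 60% of replicates, without over 20% cell loss; inconclusive = no rule given, readout overlaps actives, possibly toxicity-flagged; inactive = the rest, including those meeting only one limit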
Target sequence (P16581 whole entry, looked up): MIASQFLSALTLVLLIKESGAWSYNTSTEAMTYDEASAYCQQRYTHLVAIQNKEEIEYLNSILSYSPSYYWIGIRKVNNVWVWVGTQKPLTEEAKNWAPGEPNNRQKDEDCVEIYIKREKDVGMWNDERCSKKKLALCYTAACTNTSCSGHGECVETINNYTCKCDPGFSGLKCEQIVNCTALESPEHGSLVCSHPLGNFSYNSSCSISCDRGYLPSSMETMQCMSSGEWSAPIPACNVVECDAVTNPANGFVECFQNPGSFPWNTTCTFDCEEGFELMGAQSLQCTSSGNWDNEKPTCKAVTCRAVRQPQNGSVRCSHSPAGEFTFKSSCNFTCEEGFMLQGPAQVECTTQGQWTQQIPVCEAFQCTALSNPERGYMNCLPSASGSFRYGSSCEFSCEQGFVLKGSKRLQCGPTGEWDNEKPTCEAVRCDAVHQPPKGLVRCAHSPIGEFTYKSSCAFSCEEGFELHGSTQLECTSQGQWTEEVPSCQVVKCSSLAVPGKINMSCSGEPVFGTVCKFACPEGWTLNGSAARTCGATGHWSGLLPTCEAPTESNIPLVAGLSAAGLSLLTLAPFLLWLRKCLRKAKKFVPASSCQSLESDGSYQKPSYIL
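Test system – human umbilical vein endothelial cells (HUVEC), E-selectin induction · Input – 3,000 HUVEC seeded per well · Buffer or medium – EGM-2, gelatin · Compound dosing – single-point compound dose · Detection – immunofluorescence imaging · Measure – percent E-selectin-positive cells · Controls – TNF-alpha high, DMSO low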
C2C12 statin – suppressors of simvastatin-induced myotoxicity in C2C12 myotubes. AID 602340. ATP luminescence, 48 h; scaled: DMSO 0, geranylgeraniol control 100. 330,000 compounds, 0.78% hits. rescue of ATP level, % at 7.49 µM;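 active = mean ATP rescue above about 67%, or every replicate alone reaching that limit, limit read from the data, passing the limit was not always enough; inconclusive = no clear call, values can overlap the other calls; inactive = mean under the limit and some replicate under it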;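 also: myotubes were challenged with 10 µM simvastatin during compound exposure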
FGF22 binding – FGF22 (human) thermal shift binding; recombinant FGF22 thermal shift, SYPRO orange fluorescence; percent of sucrose octasulfate shift, DMSO zero; activity (Tm shift, normalised), % at 9.99 µM; 340,000 compounds, 1.5% hits; AID 651658;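 active = mean Tm shift, scaled 0 neutral to 100 positive control, at about 1.3% or above, every replicate too, limit read from the data; inconclusive = no clear call, values can overlap the other calls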
Target sequence (Q9HCT0 whole entry, looked up): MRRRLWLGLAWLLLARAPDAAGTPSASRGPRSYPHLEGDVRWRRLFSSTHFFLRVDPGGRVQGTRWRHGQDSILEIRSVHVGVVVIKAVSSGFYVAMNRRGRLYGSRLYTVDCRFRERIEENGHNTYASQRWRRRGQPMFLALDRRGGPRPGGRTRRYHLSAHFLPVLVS
PglD inh – blocks C. jejuni PglD acetyltransferase activity; purified PglD enzyme, DTNB colorimetric CoA detection; inhibition, % at 12.5 µM; 360,000 compounds, 0.098% hits; in the data active = inhibition above about 16%, passing the limit was not always enough; inconclusive = no clear call, values can overlap the other calls
The depositor's hits bear a star; u = inconclusive; x = not tested or not shown; ! = a repeat was not active.

SMILES | Xi reactivation | DENV2 CPE | E-selectin induc | C2C12 statin | FGF22 binding | PglD inh
C[C@@H]1CN([C@@H](C)CO)C(=O)c2cccc(NC(=O)c3ccncc3)c2O[C@H]1CN(C)C(=O)Nc1cccc2ccccc12 | 0.0 | x | 26.5* | 25.9 | 0.2 | 1.1
O=C(N[C@@H]1CC[C@H](CCNC(=O)C2CCC2)O[C@H]1CO)c1ccccn1 | -0.7 | -1.9 | -0.3 | -4.1 | -0.2 | 15.8
C=CCNC(=S)NC(=O)c1oc2ccccc2c1C | 0.0 | 5.7 | 48.8* | 1.3 | x | x
C[C@H](CO)N1C[C@H](C)[C@@H](CN(C)C(=O)Nc2cccc3ccccc23)OCCCC[C@H](C)Oc2ccc(NS(=O)(=O)c3ccc(Cl)cc3)cc2C1=O | 0.3 | -1.7 | x | u | -0.2 | 1.2
COc1ccc(-c2noc(Cc3cccs3)n2)cc1 | x | x | x | 92.8* | x | 0.7
Cc1cc(Cl)c(S(=O)(=O)NCc2ccncc2)cc1OCC(N)=O | x | x | x | 129.2* | x | -0.9
N#C[C@@H]1[C@@H](c2ccccc2)[C@H](CO)N1C(=O)c1ccc2c(c1)OCO2 | -0.1 | 10.4 | -0.1 | -12.2 | 0.0 | 0.7
O=C(COC(=O)c1ccc(Cl)nc1)Nc1ccc(Cl)cc1 | 0.0 | -5.3 | 0.1 | -4.4 | -0.3 | -1.4
O=C(CN1CCN(Cc2ccccc2)CC1)NNC(=O)c1ccccc1 | 0.2 | 26.4* | 1.3 | 8.5 | 0.2 | 4.7
C[C@H]1CN([C@@H](C)CO)C(=O)c2cccc(NC(=O)c3ccc(-c4nccs4)cc3)c2O[C@@H]1CN(C)C | -1.0 | x | 5.7 | -8.5 | 0.9 | 20.8*
CCNC(=O)C[C@@H]1CC[C@@H]2[C@@H](COc3ccc(NC(=O)Nc4ccc(F)cc4)cc3C(=O)N2C)O1 | 0.2 | 15.8 | 0.0 | 35.9 | -0.4 | 1.6
CC[n+]1ccccc1/C=C/c1ccc(N(C)C)cc1 | 0.3 | 8.4 | x | x | 0.0 | -1.0
C[C@@H]1CN([C@H](C)CO)C(=O)Cc2cc(NS(C)(=O)=O)ccc2O[C@H]1CN(C)S(=O)(=O)c1cccs1 | -0.6 | 2.8 | 0.0 | -9.2 | 0.4 | 0.3
N#Cc1ccc(-c2ccc([C@H]3[C@H]4CN(C(=O)Nc5ccc(F)cc5)CCCCN4[C@H]3CO)cc2)cc1 | 0.4 | 23.8* | -0.7 | 2.2 | 0.6 | 0.2
O=C(c1ccccc1)N1CC(=O)N2[C@H](CO)[C@@H](c3ccc(C#CC4CC4)cc3)[C@@H]2C1 | 0.0 | -8.6 | 0.1 | x | 0.3 | x
O=C1C(=C(c2ccccc2)c2ccccc2)Nc2ccccc21 | x | x | x | 99.6* | x | -6.1
CC(=O)Nc1cccc(Nc2nc(-c3ccccc3F)nc3ccccc23)c1 | 0.0 | 1.3 | x | 106.3* | 43.1* | 7.8
O=c1[nH]nc(Cc2ccc(Cl)cc2Cl)c2ccccc12 | x | x | x | 140.3* | x | -2.2
COc1ccc(CN2CCn3ncc(C(=O)Nc4cccc(C)c4)c3C2=O)cc1 | x | x | x | 124.0* | x | 0.9
OCC[C@H]1C[C@@H](O)[C@H](O)[C@@]2(Cc3ccccc3O2)O1 | -0.2 | 2.3 | -0.1 | 118.1* | -0.5 | -0.3
COc1cc([N+](=O)[O-])ccc1NC(=O)NCc1ccco1 | 0.0 | 5.1 | x | x | 43.9* | x
Cc1nn(-c2ccc([N+](=O)[O-])cc2)c2c1C(c1ccc(OC(F)F)cc1)N1C(=N2)C(=O)Nc2ccccc21 (stereo not given) | 0.0 | 2.7 | x | x | 43.3* | x
C[C@H]1CCCCO[C@H](CN(C)C(=O)CCCN(C)C)[C@@H](C)CN([C@@H](C)CO)C(=O)c2cc(NC(=O)Cc3ccccc3)ccc2O1 | 0.1 | 29.0* | x | x | -1.0 | -0.1
Cc1c(NC(=O)/C(C#N)=C/c2ccccc2)c(=O)n(-c2ccccc2)n1C | -0.2 | -2.0 | 0.0 | x | 0.1 | x
COc1ccc(NC(=O)Nc2ccc3c(c2)C(=O)N([C@@H](C)CO)C[C@@H](C)[C@H](CN(C)C)OCCCC[C@@H](C)O3)cc1 | 0.2 | x | 0.6 | -1.1 | x | x
SMILES | Xi reactivation | DENV2 CPE | E-selectin induc | C2C12 statin | FGF22 binding | PglD inh
COc1ccc(NC(=O)C2(C)Cc3c(-c4ccc5c(c4)OCO5)ccnc3O2)cn1 (stereo not given) | 0.3 | 7.9 | 1.1 | -42.0 | 43.9* | 2.7
CCNC(=O)C[C@H]1CC[C@H](NC(=O)C2CC2)[C@H](CO)O1 | 0.8 | -1.9 | -0.7 | -10.8 | 0.4 | 1.1
Cc1noc(C)c1NC(=O)N(C)C[C@@H]1Oc2ccc(NS(=O)(=O)c3cn(C)cn3)cc2CC(=O)N([C@H](C)CO)C[C@@H]1C | -0.7 | -0.3 | x | -12.7 | -0.3 | 1.3
COc1ccc2c3c([nH]c2c1)[C@H](CO)N(C(=O)Nc1ccc(F)cc1)CC31CCN(C(=O)Nc2ccccc2)CC1 | 0.3 | 21.0* | -0.4 | x | 0.0 | x
O=C(Cc1ccc([N+](=O)[O-])cc1)NCc1ccccn1 | 1.4 | -8.6 | 0.0 | x | 43.4* | x
CC(=O)C1=C(N2CCCCC2)CCC1=O | x | x | x | 95.5* | x | 9.3
Cc1ccc(NCCc2ccc(C)nc2)cc1 | x | x | x | 0.5 | x | 5.9
CC(=O)Nc1cccc(Nc2cc(C)nn2C)c1 | 0.4 | 73.0* | -0.1 | -14.8 | -0.1 | 5.6
C[C@H]1CCCCO[C@H](CN(C)C(=O)Nc2ccc3c(c2)OCO3)[C@@H](C)CN([C@@H](C)CO)C(=O)c2cc(NS(=O)(=O)c3ccccc3)ccc2O1 | 0.3 | u | 0.6 | x | -0.4 | -1.6
CC(=O)N(C)C[C@H]1Oc2ncc(-c3ccc(C)cc3)cc2C(=O)N([C@@H](C)CO)C[C@@H]1C | -1.0 | u | 0.0 | 10.8 | 0.3 | 0.5
C[C@H]1CN([C@@H](C)CO)C(=O)c2cccc(NC(=O)Nc3ccc(F)cc3)c2O[C@@H]1CN(C)Cc1ccc(Cl)c(Cl)c1 | -0.1 | 13.8 | 0.0 | 7.0 | -0.7 | 3.9
CC1C=NC(S(=O)(=O)N2CC[C@@H]3[C@@H](CO)N(C)c4ccc(-c5cccc(F)c5)cc4[C@@H]32)=N1 (stereo not given in full) | 0.0 | 17.4 | -0.1 | -0.9 | -0.4 | -1.2
Cc1cc2cc(CNC(=O)Nc3cccc(Cl)c3)ccc2n1C | 0.2 | 2.7 | 32.9* | 4.1 | 0.1 | 0.7
N#C[C@H]1[C@H](c2ccccc2C2=CCCCC2)[C@@H](CO)N1S(=O)(=O)c1cccc(F)c1 | 0.2 | 31.2* | 0.1 | x | x | x
O=C(Cc1c(Sc2ccccc2)c2ccccc2n1Cc1ccccc1)NCCO | 0.1 | -4.6 | 0.0 | x | 43.1* | x
Cn1c2c(c(=O)n(C)c1=O)C(CC(=O)Nc1ccccc1F)C(=O)N2 (stereo not given) | 0.0 | 4.6 | x | x | -0.2 | 0.7

High-throughput results: PubChem, Broad Institute
